From ChEMBL document CHEMBL1811919, “Effects of β-glucosidase hydrolyzed products of harpagide and harpagoside on cyclooxygenase-2 (COX-2) in vitro” (Bioorg Med Chem, 2011)
pIC50: −log10 of the molar value. Active and inactive are the calls of the source. The calls are words filed in the database; no cut-off is given here.

Columns and labels:
[1] = test system: RAW264.7; experiment: Cytotoxicity against mouse RAW264.7 cells at 2.5 to 100 uM after 18 hrs by MTT assay; type: cell-based; conditions: raw264.7, 18 h
How it was run: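 RAW 264.7 murine macrophages in 96-well plates co-incubated with compound or vehicle for 18 h. MTT added to […] final, then 4 h further incubation with DMSO; formazan read at 570 nm. Toxic if MTT metabolism more than 20% below control.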

[2] = test system: RAW264.7; experiment: Effect on basal COX-2 mRNA expression in mouse RAW264.7 cells at 100 uM by RT-PCR; type: functional, cell-based
[3] = test system: RAW264.7; experiment: Inhibition of LPS-induced COX-2 mRNA expression in mouse RAW264.7 cells at 100 uM pre-incubated for 3 hrs before LPS challenge measured 24 hrs post LPS challenge by RT-PCR; type: functional
How it was run: (§1)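 RAW 264.7 cells seeded at 2 × 10⁵ per well and grown to confluence, treated with compound or vehicle for 3 h, then stimulated with LPS 1 µg/ml for 24 h. Total RNA extracted; SYBR real-time RT-PCR, 40 cycles of 95 °C 15 s / 60 °C 1 min, samples in duplicate. Quantified by 2^-ΔΔCt, normalized to β-actin, fold change relative to untreated cells. TPCK 20 µM positive control.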

[4] = test system: RAW264.7; experiment: Effect on basal COX-2 mRNA expression in mouse RAW264.7 cells at 20 uM by RT-PCR; type: functional, cell-based
[5] = test system: RAW264.7; experiment: Inhibition of LPS-induced TNFalpha production in mouse RAW264.7 cells at 2.5 to 100 uM pre-incubated for 30 mins before LPS challenge measured 6 hrs post LPS challenge by ELISA; type: functional, cell-based
How it was run: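 RAW264.7 cells at 2 × 10⁵ per well pretreated with compound, dexamethasone or vehicle for 30 min, then co-incubated with LPS 100 ng/ml for a further 6 h before TNF-α measurement.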

[6] = target: T1, Prostaglandin G/H synthase 1 (Ovis aries) (UniProt P05979); experiment: Inhibition of ovine COX1 at 2.5 to 100 uM incubated for 10 mins by enzyme immunoassay
T1 sequence (whole entry): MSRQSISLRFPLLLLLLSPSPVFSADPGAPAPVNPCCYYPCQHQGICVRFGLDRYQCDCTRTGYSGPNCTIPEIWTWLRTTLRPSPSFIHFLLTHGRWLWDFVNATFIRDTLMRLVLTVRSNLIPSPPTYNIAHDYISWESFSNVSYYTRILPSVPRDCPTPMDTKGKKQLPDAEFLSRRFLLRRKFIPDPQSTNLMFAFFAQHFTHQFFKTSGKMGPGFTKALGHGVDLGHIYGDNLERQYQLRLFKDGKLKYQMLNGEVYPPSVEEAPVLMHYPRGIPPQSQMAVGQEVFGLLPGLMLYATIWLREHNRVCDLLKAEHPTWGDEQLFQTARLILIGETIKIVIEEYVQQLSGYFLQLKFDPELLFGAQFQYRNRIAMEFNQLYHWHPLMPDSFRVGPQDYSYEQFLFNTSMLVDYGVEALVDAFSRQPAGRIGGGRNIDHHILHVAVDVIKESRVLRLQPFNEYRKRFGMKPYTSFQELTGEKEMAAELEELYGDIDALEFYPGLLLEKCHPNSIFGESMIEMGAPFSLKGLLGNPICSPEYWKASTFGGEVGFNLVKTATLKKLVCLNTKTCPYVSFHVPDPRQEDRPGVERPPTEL
How it was run: (§2)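 Screening kit assay. Ovine COX-1 or human recombinant COX-2 with heme in reaction buffer, incubated with compound or DMSO for 10 min. Arachidonic acid added from a 10 mM stock, reaction 2 min at 37 °C. Stopped with 1 M HCl, then saturated SnCl2 for 5 min at room temperature. Prostaglandins quantified by EIA. Background from inactivated enzyme; DMSO taken as 100% activity. Mean ± SEM, Dunnett's test.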

[7] = test system: RAW264.7; experiment: Inhibition of LPS-induced nitric oxide production in mouse RAW264.7 cells at 2.5 to 100 uM pre-incubated for 20 mins before LPS challenge measured 18 hrs post LPS challenge by Griess method; type: functional, cell-based
How it was run: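 RAW264.7 cells at 2 × 10⁵ per well pretreated with compound, aminoguanidine or vehicle for 20 min, then co-incubated with LPS 1 µg/ml for a further 18 h. Supernatant mixed with Griess reagent (1% sulfanilamide, 0.1% naphthylethylenediamine) for nitrite read-out.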

[8] = target: T2, Prostaglandin G/H synthase 2 (Homo sapiens) (UniProt P35354); experiment: Inhibition of human recombinant COX2 at 2.5 to 100 uM incubated for 10 mins by enzyme immunoassay; how it was run: as §2
T2 sequence (whole entry): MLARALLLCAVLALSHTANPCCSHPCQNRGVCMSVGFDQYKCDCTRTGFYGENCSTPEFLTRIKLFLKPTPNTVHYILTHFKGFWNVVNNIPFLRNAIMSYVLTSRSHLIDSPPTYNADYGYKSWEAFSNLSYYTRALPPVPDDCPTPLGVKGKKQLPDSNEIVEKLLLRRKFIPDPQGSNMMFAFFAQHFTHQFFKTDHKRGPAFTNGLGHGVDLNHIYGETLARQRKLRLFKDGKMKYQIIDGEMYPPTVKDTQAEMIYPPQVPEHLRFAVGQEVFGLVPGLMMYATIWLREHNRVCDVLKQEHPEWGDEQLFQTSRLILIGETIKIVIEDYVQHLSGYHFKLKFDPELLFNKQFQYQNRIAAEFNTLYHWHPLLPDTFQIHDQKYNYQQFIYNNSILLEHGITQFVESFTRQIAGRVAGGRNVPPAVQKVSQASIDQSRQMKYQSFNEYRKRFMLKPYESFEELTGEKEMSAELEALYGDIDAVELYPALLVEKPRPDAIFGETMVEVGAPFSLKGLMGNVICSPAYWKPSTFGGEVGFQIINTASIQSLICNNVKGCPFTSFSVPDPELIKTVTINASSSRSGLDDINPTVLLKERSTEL

[9] = test system: RAW264.7; experiment: Inhibition of LPS-induced nitric oxide production in mouse RAW264.7 cells pre-incubated for 20 mins before LPS challenge measured 18 hrs post LPS challenge by Griess method; type: functional, cell-based
How it was run: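 RAW264.7 cells at 2 × 10⁵ cells/well, pretreated with test compound, aminoguanidine or vehicle for 20 min, then LPS co-incubation for a further 18 h. Supernatant mixed with Griess reagent (1% sulfanilamide plus 0.1% naphthylethylenediamine). Concentrations tested 2.5–100 μM.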

[10] = test system: RAW264.7; experiment: Inhibition of LPS-induced TNFalpha production in mouse RAW264.7 cells pre-incubated for 30 mins before LPS challenge measured 6 hrs post LPS challenge by ELISA; type: functional, cell-based
How it was run: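 RAW264.7 macrophages at 2 × 10⁵ cells/well, pretreated with test compound, dexamethasone or vehicle for 30 min, then co-incubated with LPS (100 ng/ml) for a further 6 h. Concentrations tested 2.5–100 μM.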

[11] = test system: RAW264.7; experiment: Inhibition of LPS-induced COX-2 mRNA expression in mouse RAW264.7 cells at 20 uM pre-incubated for 3 hrs before LPS challenge measured 24 hrs post LPS challenge by RT-PCR; type: functional; how it was run: as §1
[12] = target: T1, Prostaglandin G/H synthase 1 (Ovis aries); conditions: 50 uM
[13] = target: T2, Prostaglandin G/H synthase 2 (Homo sapiens); experiment: (§3) Inhibition of human recombinant COX2 incubated for 10 mins by enzyme immunoassay; how it was run: as §2
[14] = target: T3, Prostaglandin G/H synthase 2 (Homo sapiens, UniProt P35354); experiment: as §3; how it was run: as §2
T3 sequence (P35354 whole entry): T2 sequence (whole entry)

Row | Compound | Activity [1] | Activity [2] | Activity [4] | inhibition [5] | inhibition [6] | inhibition [7] | further results
1 | C[C@]1(OC(=O)/C=C/c2ccccc2)C[C@@H](O)[C@]2(O)C=CO[C@@H](O[C@@H]3O[C@H](CO)[C@@H](O)[C@H](O)[C@H]3O)[C@@H]21 [HARPAGOSIDE] | Non-toxic | inactive | inactive | inactive | inactive | inactive | inhibition [3]: inactive; inhibition [8]: inactive
2 | N=C(N)NN |  |  |  |  |  |  | inhibition [9]: Active; inhibition [10]: Active
3 | C[C@@H]1C[C@H]2[C@@H]3CCC4=CC(=O)C=C[C@]4(C)[C@@]3(F)[C@@H](O)C[C@]2(C)[C@@]1(O)C(=O)CO |  |  |  |  |  |  | inhibition [9]: Active; inhibition [10]: Active
4 | C[C@]1(O)C[C@@H](O)[C@]2(O)C=CO[C@@H](O[C@H]3O[C@H](CO)[C@@H](O)[C@H](O)[C@H]3O)[C@@H]21 |  | inactive | inactive | inactive | inactive | inactive | inhibition [3]: inactive; inhibition [8]: inactive
5 | Cc1ccc(S(=O)(=O)N[C@@H](Cc2ccccc2)C(=O)CCl)cc1 [TPCK] |  |  |  |  |  |  | inhibition at 20 µM [11]: 59.5%
6 | CC(=O)Oc1ccccc1C(=O)O |  |  |  |  |  |  | inhibition [12]: Active
7 | C[C@]1(O)C[C@@H](O)[C@]2(O)C=CO[C@@H](O[C@@H]3O[C@H](CO)[C@@H](O)[C@H](O)[C@H]3O)[C@@H]21 [HARPAGIDE] | Non-toxic |  |  |  |  |  | 
8 | C[C@]1(O)C[C@@H](O)[C@](O)(CC=O)[C@@H]1C=O | Non-toxic | inactive | inactive | inactive | inactive | inactive | inhibition at 100 µM [3]: 47.6%; inhibition [13]: Dose-dependent effect; pIC50 [14]: 4.36
